Converted amounts (≈) assume the structure as drawn. The source made the active and inactive calls. The rule behind the calls is not given here.
What was measured:
Candida albicans [1] = experiment: Antimicrobial activity against Candida albicans after 48 hrs by broth dilution method; format: functional
In short: (§1)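 MIC by broth dilution: the lowest concentration (highest dilution) that arrested bacterial or fungal growth. Strains were E. coli ATCC-25922, S. aureus ATCC-25923, P. aeruginosa ATCC-27853 and C. albicans.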

Pseudomonas aeruginosa [2] = experiment: Antimicrobial activity against Pseudomonas aeruginosa ATCC 27853 after 24 hrs by disk diffusion method; format: functional
In short: (§2)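 Zone of inhibition by disc diffusion against E. coli ATCC-25922, S. aureus ATCC-25923, P. aeruginosa ATCC-27853 and recultured Klebsiella pneumoniae.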

Escherichia coli [3] = experiment: Antimicrobial activity against Escherichia coli ATCC […] after 24 hrs by broth dilution method; format: functional; in short: as §1
Escherichia coli [4] = experiment: Antimicrobial activity against Escherichia coli ATCC […] after 24 hrs by disk diffusion method; format: functional; in short: as §2
Staphylococcus aureus [5] = experiment: Antimicrobial activity against Staphylococcus aureus ATCC 25923 after 24 hrs by broth dilution method; format: functional; settings: ATCC 25923, 24 h; in short: as §1
Staphylococcus aureus [6] = experiment: Antimicrobial activity against Staphylococcus aureus ATCC 25923 after 24 hrs by disk diffusion method; format: functional; in short: as §2
Klebsiella pneumoniae [7] = experiment: Antimicrobial activity against Klebsiella pneumoniae at 100 ug/ml after 24 hrs by broth dilution method; format: functional, organism-based
Candida albicans [8] = experiment: Antimicrobial activity against Candida albicans after 48 hrs by agar dilution method; format: functional
In short: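 Candida albicans tested by agar dilution, with compounds in DMSO.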

Pseudomonas aeruginosa [9] = experiment: Antimicrobial activity against Pseudomonas aeruginosa ATCC 27853 after 24 hrs by broth dilution method; format: functional; settings: ATCC 27853, 24 h; in short: as §1
Klebsiella pneumoniae [10] = experiment: Antimicrobial activity against Klebsiella pneumoniae after 24 hrs by disk diffusion method; format: functional; in short: as §2

Row | Structure (SMILES) | MIC (Candida albicans [1]) | diameter of the inhibition zone (DIZ) (Pseudomonas aeruginosa [2]) | MIC (Escherichia coli [3]) | diameter of the inhibition zone (DIZ) (Escherichia coli [4]) | MIC (Staphylococcus aureus [5]) | diameter of the inhibition zone (DIZ) (Staphylococcus aureus [6]) | Activity (Klebsiella pneumoniae [7]) | diameter of the inhibition zone (DIZ) (Candida albicans [8]) | MIC (Pseudomonas aeruginosa [9]) | diameter of the inhibition zone (DIZ) (Klebsiella pneumoniae [10])
1 | O=C(N/N=C/c1ccc(Cl)cc1)c1cc(Cl)c[nH]1 | 25 µg/mL (≈ 88.6 µM) | 15 mm | 12.5 µg/mL (≈ 44.3 µM) | 16 mm | 3.12 µg/mL (≈ 11.1 µM) | 26 mm | inactive | 17 mm | 100 µg/mL (≈ 354 µM) | 
2 | O=C(N/N=C/c1ccccc1O)c1cc(Cl)c(Cl)[nH]1 | 12.5 µg/mL (≈ 41.9 µM) | 18 mm | 3.12 µg/mL (≈ 10.5 µM) | 18 mm | 1.56 µg/mL (≈ 5.23 µM) | 22 mm |  | 16 mm | 50 µg/mL (≈ 168 µM) | 19 mm
3 | O=C(/C=C/c1ccc(Cl)cc1)c1cc(Cl)c(Cl)[nH]1 | 50 µg/mL (≈ 166 µM) | 16 mm | 6.25 µg/mL (≈ 20.8 µM) | 16 mm | 3.12 µg/mL (≈ 10.4 µM) | 25 mm |  | 14 mm | 25 µg/mL (≈ 83.2 µM) | 17 mm
4 | O=C(N/N=C/c1ccccc1)c1cc(Cl)c[nH]1 | 25 µg/mL (≈ 101 µM) | 14 mm | 12.5 µg/mL (≈ 50.5 µM) | 14 mm | 12.5 µg/mL (≈ 50.5 µM) | 17 mm | inactive | 20 mm | 100 µg/mL (≈ 404 µM) | 
5 | O=C(/C=C/c1ccco1)c1cc(Cl)c[nH]1 | 50 µg/mL (≈ 226 µM) | 17 mm | 12.5 µg/mL (≈ 56.4 µM) | 20 mm | 12.5 µg/mL (≈ 56.4 µM) | 22 mm | inactive | 18 mm | 25 µg/mL (≈ 113 µM) | 
6 | CN(C)c1ccc(/C=N/NC(=O)c2cc(Cl)c[nH]2)cc1 | 25 µg/mL (≈ 86 µM) | 14 mm | 12.5 µg/mL (≈ 43 µM) | 17 mm | 12.5 µg/mL (≈ 43 µM) | 10 mm | inactive | 18 mm | 100 µg/mL (≈ 344 µM) | 
7 | C[C@@H]1[C@H](O)[C@@H](C)/C=C/C=C/C=C/C=C/C=C/C=C/C=C/[C@H](O[C@@H]2O[C@H](C)[C@@H](O)[C@H](N)[C@@H]2O)C[C@@H]2O[C@](O)(C[C@@H](O)C[C@@H](O)[C@H](O)CC[C@@H](O)C[C@@H](O)CC(=O)O[C@H]1C)C[C@H](O)[C@H]2C(=O)O [AMPHOTERICIN B] | 1.56 µg/mL (≈ 1.69 µM) |  |  |  |  |  |  | 25 mm |  | 
8 | COc1ccc(OC)c(/C=C/C(=O)c2cc(Cl)c(Cl)[nH]2)c1 | 50 µg/mL (≈ 153 µM) | 15 mm | 6.25 µg/mL (≈ 19.2 µM) | 20 mm | 6.25 µg/mL (≈ 19.2 µM) | 22 mm |  | 15 mm | 100 µg/mL (≈ 307 µM) | 16 mm
9 | COc1ccc(/C=C/C(=O)c2cc(Cl)c[nH]2)cc1OC | 50 µg/mL (≈ 171 µM) | 14 mm | 12.5 µg/mL (≈ 42.8 µM) | 16 mm | 12.5 µg/mL (≈ 42.8 µM) | 13 mm | inactive | 12 mm | 100 µg/mL (≈ 343 µM) | 
10 | COc1ccc(/C=N/NC(=O)c2cc(Cl)c[nH]2)cc1 | 25 µg/mL (≈ 90 µM) | 14 mm | 12.5 µg/mL (≈ 45 µM) | 10 mm | 12.5 µg/mL (≈ 45 µM) | 18 mm | inactive | 15 mm | 100 µg/mL (≈ 360 µM) | 
11 | COc1ccc(OC)c(/C=C/C(=O)c2cc(Cl)c[nH]2)c1 | 50 µg/mL (≈ 171 µM) | 15 mm | 12.5 µg/mL (≈ 42.8 µM) | 18 mm | 12.5 µg/mL (≈ 42.8 µM) | 19 mm | inactive | 16 mm | 100 µg/mL (≈ 343 µM) | 
12 | O=C(/C=C/c1ccc(Cl)cc1)c1cc(Cl)c[nH]1 | 50 µg/mL (≈ 188 µM) | 16 mm | 25 µg/mL (≈ 93.9 µM) | 12 mm | 12.5 µg/mL (≈ 47 µM) | 16 mm | inactive | 13 mm | 100 µg/mL (≈ 376 µM) | 
13 | O=C(N/N=C/c1c(O)cccc1O)c1cc(Cl)c[nH]1 | 25 µg/mL (≈ 89.4 µM) | 14 mm | 6.25 µg/mL (≈ 22.3 µM) | 21 mm | 3.12 µg/mL (≈ 11.2 µM) | 24 mm | inactive | 18 mm | 50 µg/mL (≈ 179 µM) | 
